# Measurements from ChEMBL document CHEMBL1157589, “Antifungal 3,5-disubstituted furanones: From 5-acyloxymethyl to 5-alkylidene derivatives” (Bioorg Med Chem, 2010).
# pIC50: −log10 of the molar value.
# Legend:
# Candida albicans [1] = assay: Antifungal activity against Candida albicans ATCC 44859 after 48 hrs by microdilution method; type: functional; details: ATCC 44859, 48 h
# How it was run: (§1)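 Yeasts held on Sabouraud dextrose agar. MIC by NCCLS M27-A broth microdilution in RPMI 1640 with L-glutamine, buffered with 0.165 M MOPS to pH 7.0. Compounds in DMSO (≤2% final), twofold dilutions 500–0.48. Final inoculum 5 × 10³ ± 0.2 cfu mL⁻¹. Incubated at 35 °C; absorbance at 540 nm read at 24 and 48 h. MIC is 80% growth inhibition versus control; run twice in duplicate.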
# Candida albicans [2] = assay: Antifungal activity against Candida albicans ATCC 90028 after 24 hrs by microdilution method; type: functional; details: ATCC 90028, 24 h; how it was run: as §1
# Candida albicans [3] = assay: Antifungal activity against Candida albicans ATCC 90028 after 48 hrs by microdilution method; type: functional; details: ATCC 90028, 48 h; how it was run: as §1
# Candida parapsilosis [4] = assay: Antifungal activity against Candida parapsilosis ATCC 22019 after 24 hrs by microdilution method; type: functional; details: Lodderomyces parapsilosis, ATCC 22019, 24 h; how it was run: as §1
# Candida parapsilosis [5] = assay: Antifungal activity against Candida parapsilosis ATCC 22019 after 48 hrs by microdilution method; type: functional; details: Lodderomyces parapsilosis, ATCC 22019, 48 h; how it was run: as §1
# Pichia kudriavzevii [6] = assay: Antifungal activity against Candida krusei ATCC 6258 after 24 hrs by microdilution method; type: functional; details: ATCC 6258, 24 h; how it was run: as §1
# Pichia kudriavzevii [7] = assay: Antifungal activity against Candida krusei ATCC 6258 after 48 hrs by microdilution method; type: functional; details: ATCC 6258, 48 h; how it was run: as §1
# Pichia kudriavzevii [8] = assay: Antifungal activity against Candida krusei E28 after 24 hrs by microdilution method; type: functional; details: E28, 24 h; how it was run: as §1
# Pichia kudriavzevii [9] = assay: Antifungal activity against Candida krusei E28 after 48 hrs by microdilution method; type: functional; details: E28, 48 h; how it was run: as §1
# Candida tropicalis [10] = assay: Antifungal activity against Candida tropicalis 156 after 24 hrs by microdilution method; type: functional; details: Candida tropicalis, 156, 24 h; how it was run: as §1
# Candida tropicalis [11] = assay: Antifungal activity against Candida tropicalis 156 after 48 hrs by microdilution method; type: functional; details: Candida tropicalis, 156, 48 h; how it was run: as §1
# Nakaseomyces glabratus [12] = assay: Antifungal activity against Candida glabrata 20/I after 24 hrs by microdilution method; type: functional; how it was run: as §1
# Nakaseomyces glabratus [13] = assay: Antifungal activity against Candida glabrata 20/I after 48 hrs by microdilution method; type: functional; how it was run: as §1
# Clavispora lusitaniae [14] = assay: Antifungal activity against Candida lusitaniae 2446/I after 24 hrs by microdilution method; type: functional; how it was run: as §1
# Clavispora lusitaniae [15] = assay: Antifungal activity against Candida lusitaniae 2446/I after 48 hrs by microdilution method; type: functional; how it was run: as §1
# Trichosporon beigelii [16] = assay: Antifungal activity against Trichosporon beigelii 1188 after 24 hrs by microdilution method; type: functional; details: Trichosporon beigelii, 1188, 24 h; how it was run: as §1
# Trichosporon beigelii [17] = assay: Antifungal activity against Trichosporon beigelii 1188 after 48 hrs by microdilution method; type: functional; details: Trichosporon beigelii, 1188, 48 h; how it was run: as §1
# Aspergillus fumigatus [18] = assay: Antifungal activity against Aspergillus fumigatus 231 after 24 hrs by microdilution method; type: functional; details: Aspergillus fumigatus, 231, 24 h
# How it was run: (§2)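 Filamentous strains held on Sabouraud dextrose agar. NCCLS M27-A broth microdilution in RPMI 1640 with L-glutamine and 0.165 M MOPS, pH 7.0. DMSO diluent ≤2% final; twofold dilutions 500–0.48. Inoculum 5 × 10³ ± 0.2 cfu mL⁻¹ final.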
# Aspergillus fumigatus [19] = assay: Antifungal activity against Aspergillus fumigatus 231 after 48 hrs by microdilution method; type: functional; details: Aspergillus fumigatus, 231, 48 h; how it was run: as §2
# Lichtheimia corymbifera [20] = assay: Antifungal activity against Absidia corymbifera 272 after 24 hrs by microdilution method; type: functional; details: Lichtheimia corymbifera, 272, 24 h; how it was run: as §2
# Lichtheimia corymbifera [21] = assay: Antifungal activity against Absidia corymbifera 272 after 48 hrs by microdilution method; type: functional; details: Lichtheimia corymbifera, 272, 48 h; how it was run: as §2
# [22] = tested on: Trichophyton mentagrophytes; assay: Antifungal activity against Trichophyton mentagrophytes 445 after 72 hrs by microdilution method; type: functional; details: Trichophyton mentagrophytes, 445, 72 h
# How it was run: (§3)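 Dermatophyte held on Sabouraud dextrose agar. M27-A microdilution in MOPS-buffered (0.165 M, pH 7.0) RPMI 1640 with L-glutamine. DMSO ≤2% final; twofold dilutions 500–0.48. Inoculum 5 × 10³ ± 0.2 cfu mL⁻¹ final. Incubated at 35 °C; MIC read visually at 72 and 120 h as 80% inhibition of control growth; determined twice in duplicate.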
# [23] = tested on: Trichophyton mentagrophytes; assay: Antifungal activity against Trichophyton mentagrophytes 445 after 120 hrs by microdilution method; type: functional; details: Trichophyton mentagrophytes, 445, 120 h; how it was run: as §3
# L1210 = assay: Cytostatic activity against mouse L1210 cells after 72 hrs by XTT assay; type: functional, cell-based; details: for IC50: l1210
# How it was run: (§4)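 Leukemia cells (L1210 ATCC CCL 219, CCRF-CEM ATCC CCL 119, HL-60 ATCC CCL 240) grown in 24-well plates in RPMI 1640 with fetal calf serum. Growth assessed 72 h after drug addition. Viability measured by XTT spectrophotometric assay; potency given as IC50.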
# HL-60 = assay: Cytostatic activity against human HL60 cells after 72 hrs by XTT assay; type: functional, cell-based; details: hl-60; how it was run: as §4
# CCRF-CEM = assay: Cytostatic activity against human CCRF-CEM cells after 72 hrs by XTT assay; type: functional, cell-based; details: for IC50: ccrf-cem; how it was run: as §4
# Candida albicans [24] = assay: Antifungal activity against Candida albicans ATCC 44859 after 24 hrs by microdilution method; type: functional; details: ATCC 44859, 24 h; how it was run: as §1
# HeLa S3 = assay: Cytostatic activity against human HeLaS3 cells after 48 hrs by XTT assay; details: for IC50: hela s3
Structure (SMILES),MIC80 (Candida albicans [1]),MIC80 (Candida albicans [2]),MIC80 (Candida albicans [3]),MIC80 (Candida parapsilosis [4]),MIC80 (Candida parapsilosis [5]),MIC80 (Pichia kudriavzevii [6]),MIC80 (Pichia kudriavzevii [7]),MIC80 (Pichia kudriavzevii [8]),MIC80 (Pichia kudriavzevii [9]),MIC80 (Candida tropicalis [10]),MIC80 (Candida tropicalis [11]),MIC80 (Nakaseomyces glabratus [12]),MIC80 (Nakaseomyces glabratus [13]),MIC80 (Clavispora lusitaniae [14]),MIC80 (Clavispora lusitaniae [15]),MIC80 (Trichosporon beigelii [16]),MIC80 (Trichosporon beigelii [17]),MIC80 (Aspergillus fumigatus [18]),MIC80 (Aspergillus fumigatus [19]),MIC80 (Lichtheimia corymbifera [20]),also measured
C/C=C1/C=C(c2ccc(Br)cc2)C(=O)O1,> 500 µM,> 500 µM,> 500 µM,> 500 µM,> 500 µM,> 500 µM,> 500 µM,> 500 µM,> 500 µM,> 500 µM,> 500 µM,> 500 µM,> 500 µM,> 500 µM,> 500 µM,> 500 µM,> 500 µM,> 500 µM,> 500 µM,> 500 µM,MIC80 (Lichtheimia corymbifera [21]): > 500 µM; MIC80 [22]: 31.2 µM; MIC80 [23]: 31.2 µM; IC50 (L1210): Not Active; IC50 (HL-60): Not Active; IC50 (CCRF-CEM): Not Active; MIC80 (Candida albicans [24]): 250 µM; IC50 (HeLa S3): Not Active
O=C1O/C(=C\CCO)C=C1c1ccc(Br)cc1,125 µM,125 µM,250 µM,125 µM,125 µM,125 µM,250 µM,250 µM,250 µM,125 µM,250 µM,62.5 µM,250 µM,125 µM,250 µM,125 µM,125 µM,125 µM,250 µM,62.5 µM,MIC80 (Lichtheimia corymbifera [21]): 62.5 µM; MIC80 [22]: 31.2 µM; MIC80 [23]: 31.2 µM; IC50 (L1210): Not Active; IC50 (HL-60): Not Active; IC50 (CCRF-CEM): Not Active; MIC80 (Candida albicans [24]): 62.5 µM; IC50 (HeLa S3): Not Active
O=C1O/C(=C\CO)C=C1c1ccc(Br)cc1,7.81 µM,7.81 µM,15.6 µM,31.2 µM,62.5 µM,15.6 µM,31.2 µM,31.2 µM,62.5 µM,15.6 µM,31.2 µM,15.6 µM,62.5 µM,7.81 µM,15.6 µM,31.2 µM,62.5 µM,7.81 µM,15.6 µM,15.6 µM,"MIC80 (Lichtheimia corymbifera [21]): 15.6 µM; MIC80 [22]: 7.81 µM; MIC80 [23]: 7.81 µM; pIC50 (L1210; Mus musculus, L1210, 72 h, read-out: IC50): 5.11; IC50 (HL-60): Not Active; pIC50 (CCRF-CEM; Homo sapiens, CCRF-CEM, 72 h, read-out: IC50): 5.68; MIC80 (Candida albicans [24]): 1.95 µM; pIC50 (HeLa S3; Homo sapiens, HeLa S3, 48 h, read-out: IC50): 5.51"
